A short description of series [1]: Volume of distribution was determined in canine following intravenous (iv) administration of drug (1 mg/kg). The class given is ADME, organism-based, Canis lupus familiaris. The conditions noted are these: dog, in vivo. The method in brief: (§1)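 Male beagle dogs given 1 mg/kg intravenously. Plasma sampling gave clearance, volume of distribution and elimination half-life, with half-life calculated over 0–8 h.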

A short description of series [2]: (§2) Oral half life was determined. The class given is ADME, organism-based. Particulars: rat, in vivo. The method in brief: (§3)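 Female Sprague–Dawley rats dosed orally at 1 mgA/kg (free base equivalents). Plasma concentration–time profile gave Cmax, Tmax and apparent oral t1/2.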
The nature of series [3]: Plasma elimination half-life was determined in female Sprague-Dawley rats following intravenous (iv) administration of drug (1 mg/kg). The format is ADME, organism-based. Particulars: rat. In outline:
(§4)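 Female Sprague–Dawley rats given a 1 mgA/kg (free base equivalents) iv dose. Plasma drug levels gave mean Vd, CL and t1/2.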

Series [4] can be described thus: Volume of distribution was determined in female Sprague-Dawley rats following intravenous (iv) administration of drug (1 mg/kg). Particulars: rat, in vivo. The class given is ADME, organism-based. The method in brief:
as §4

A short description of series [5]: Plasma clearance was determined in female Sprague-Dawley rats following intravenous (iv) administration of drug (1 mg/kg). The format is ADME, organism-based. Particulars: rat. The method in brief:
as §4

Series [6] can be described thus: (§5) Bioavailability. The class given is ADME, organism-based. Particulars: rat, in vivo. In outline: (§6)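 Bioavailability of the free base from a 1 mgA/kg oral dose compared with a 1 mgA/kg iv dose. Measured in female Sprague–Dawley rats and in male and female beagle dogs.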
Series [7] in a line: Time taken by the compound to achieve maximum plasma concentration at a 1 mg/kg oral dose in male and female Beagle dogs. The format is ADME, organism-based, Canis lupus familiaris. Also on record: dose 1 mg/kg, route oral. Particulars: both, dog. The method in brief:
(§7)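 Male and female beagle dogs given a single 1 mgA/kg oral dose (free base equivalents). Plasma profile gave Cmax, Tmax and apparent oral t1/2.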

A short description of series [8]: Maximum plasma concentration at a 1 mg/kg oral dose in female Sprague-Dawley rats. The format is ADME, organism-based. Also on record: dose 1 mg/kg, route oral. Particulars: rat. The method in brief:
as §3

Series [9] can be described thus: as §5. The format is ADME, organism-based, Canis lupus familiaris. The conditions noted are these: dog, in vivo. The method in brief: as §6
Series [10] is described as follows: Time taken by the compound to achieve maximum plasma concentration at a 1 mg/kg oral dose in female Sprague-Dawley rats. The class given is ADME, organism-based. Also on record: dose 1 mg/kg, route oral. The conditions noted are these: rat. In outline:
as §3

Series [11] is described as follows: Plasma clearance was determined in canine following intravenous (iv) administration of drug (1 mg/kg). The format is ADME, organism-based, Canis lupus familiaris. Particulars: dog. The method in brief: as §1
The nature of series [12]: as §2. The format is ADME, organism-based, Canis lupus familiaris. The conditions noted are these: dog, in vivo. The method in brief:
as §3

Series [13] in a line: Plasma elimination half-life (08 h) was determined in canine following intravenous (iv) administration (1 mg/kg). Particulars: dog. The class given is ADME, organism-based, Canis lupus familiaris. In outline:
as §1

A short description of series [14]: Maximum plasma concentration at a 1 mg/kg oral dose in male and female Beagle dogs. The class given is ADME, organism-based, Canis lupus familiaris. Further details: dose 1 mg/kg, route oral. Particulars: both, dog. The method in brief:
as §7

The target of series [15] is Growth hormone secretagogue receptor type 1 (Homo sapiens, UniProt Q92847). Put plainly: In vitro binding affinity against human type 1a growth hormone secretagogue receptor (hGHS-R1a), using [125I]ghrelin as radioligand. The method in brief: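 Competitive displacement of [125I]-ghrelin from membranes of HEK293 cells over-expressing hGHS-R1a. Ki values are the average of duplicate experiments.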

Series [16] is filed under the species Rattus norvegicus. Kind of series: In vitro effective concentration required for 50% stimulation of GH release in rat pituitary cell cultures. The format is functional. Particulars: Pituitary gland cell. In outline:
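Rat pituitary cell cultures exposed to compound. Released GH was quantified by rat-specific double-antibody radioimmunoassay. EC50 is the average of triplicate experiments.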

The subject of series [17] is Rattus norvegicus. Kind of series: In vivo effective dose required for 50% stimulation of GH release in anesthetized rat model. The class given is functional. The method in brief:
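Anesthetized Wistar rats given compound iv, with GH release as read-out. ED50 (mg/kg) is the average of triplicate experiments.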

Series [18] is described as follows: Lipophilicity by octanol water distribution coefficient. The format is physicochemical.

A value given as a limit tells only on which side of the number the result lay.

This note sets out measurements from ChEMBL document CHEMBL1134965, “Discovery and biological characterization of capromorelin analogues with extended half-lives” (Bioorg Med Chem Lett, 2002).

Growth hormone secretagogue receptor type 1, sequence (Q92847 whole entry): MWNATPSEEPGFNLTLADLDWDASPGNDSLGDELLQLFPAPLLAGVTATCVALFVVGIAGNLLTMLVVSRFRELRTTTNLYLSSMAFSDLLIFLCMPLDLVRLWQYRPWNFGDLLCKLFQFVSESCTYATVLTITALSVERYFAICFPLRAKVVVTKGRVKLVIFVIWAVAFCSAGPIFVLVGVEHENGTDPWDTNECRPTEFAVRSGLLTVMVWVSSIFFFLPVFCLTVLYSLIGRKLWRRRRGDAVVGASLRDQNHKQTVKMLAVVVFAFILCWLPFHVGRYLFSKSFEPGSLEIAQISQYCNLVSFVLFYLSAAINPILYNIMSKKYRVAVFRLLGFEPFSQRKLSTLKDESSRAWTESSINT

Turning to `CC(C)(N)C(=O)N[C@H](COCc1ccc(F)cc1F)C(=O)N1CCC2=NN(CC(F)(F)F)C(=O)[C@]2(Cc2ccccn2)C1`, the Vd came to 1.5 L/kg in series [1] and 4.9 L/kg in [4]. Moreover, the half-life is 3.9 h in series [2], 1.9 h in series [3], 4.2 h in [12] and 3.7 h in series [13]. Further, the clearance was 46 mL/min/kg in series [5] and 5.3 mL/min/kg in series [11]. Moreover, the bioavailability came to 59% in series [6] and 77% in series [9]. Besides, the Tmax in [7] was 1.3 h; in series [10], 0.25 h. In addition, the Cmax in [8] came out at 88 ng/mL; in [14], 260 ng/mL. In series [15], this compound displayed a Ki of 5 nM. In the series filed under Rattus norvegicus [16], this compound returned an EC50 of 3 nM. This compound had an ED50 in the series on Rattus norvegicus [17] of 0.1 mg/kg. Moreover, in series [18], the logD amounted to 1.6.

`CN1N=C2CCN(C(=O)[C@@H](COCc3ccc(F)c(F)c3)NC(=O)C(C)(C)N)CC2(Cc2ccccc2)C1=O` (stereo not given in full) had a Vd in series [1] of 3.5 L/kg. The clearance in series [11] stood at 17 mL/min/kg. In addition, the half-life in series [13] is 2.7 h. Also, in series [15], the Ki amounted to 18 nM. In the series filed under Rattus norvegicus [16], this compound displayed an EC50 of 10 nM. Further, the 50% effect level in the series on Rattus norvegicus [17] (ED50) was put at a dose of 0.3 mg/kg. The logD in series [18] stood at 1.7.

The compound `CC(C)(N)C(=O)N[C@H](COCc1ccc(F)c(F)c1)C(=O)N1CCC2=NN(CC(F)(F)F)C(=O)C2(Cc2ccccc2)C1` (stereo not given in full) yielded a Vd in series [1] of 5.1 L/kg. In addition, the clearance in series [11] stood at 13 mL/min/kg. In addition, the half-life in [13] was 4.7 h. This compound also had a Ki in series [15] of 0.45 nM. In addition, in the series filed under Rattus norvegicus [16], the EC50 came to 2 nM. Further, the ED50 in the series on Rattus norvegicus [17] was above 10 mg/kg. In addition, in series [18], the logD is 3.

For `CC(C)(N)C(=O)N[C@H](COCc1ccccc1)C(=O)N1CCC2=NN(C(C)(C)C)C(=O)C2(Cc2ccccc2)C1` (stereo not given in full), the Vd in [1] was found to be 2.2 L/kg. Also, the clearance in [11] amounted to 13 mL/min/kg. The half-life in series [13] was 2.5 h. Besides, the log distribution coefficient (logD) in series [18] came out at 2.9.

In turn, `CC(C)(N)C(=O)N[C@H](COCc1ccc(F)c(F)c1)C(=O)N1CCC2=NN(C(C)(C)C)C(=O)C2(Cc2ccccc2)C1` (stereo not given in full) gave a Vd in series [1] of 5.9 L/kg. In series [11], the clearance is 19 mL/min/kg. In series [13], this compound had a half-life of 3.9 h. For the same compound, the affinity in [15], expressed as Ki, was 0.34 nM. Further, the EC50 in the series listed under Rattus norvegicus [16] stood at 4 nM. In the series with Rattus norvegicus [17], the ED50 is above 10 mg/kg. Moreover, the logD in series [18] is 2.9.

With `CN1N=C2CCN(C(=O)[C@@H](COCc3ccccc3)NC(=O)C(C)(C)N)C[C@@]2(Cc2ccccc2)C1=O` [CAPROMORELIN], in [1], the Vd was found to be 2 L/kg. The same compound had a clearance in series [11] of 19 mL/min/kg. In series [13], this compound had a half-life of 1.3 h. This compound registered a Ki in [15] of 7 nM. Further, the EC50 in the series filed under Rattus norvegicus [16] was 3 nM. Moreover, the 50% effect level in the series on Rattus norvegicus [17] (ED50) was put at a dose of 0.05 mg/kg. The same compound yielded a logD in [18] of 1.7.
